Legend:
[1] = molecular target: T1, Amine oxidase [flavin-containing] A (Homo sapiens, UniProt P21397); assay: Inhibition of recombinant human monoamine oxidase A expressed in insect microsomes using kynuramine as substrate after 20 mins by fluorescence spectrophotometry; set-up: species or system Microsome
T1 sequence (P21397 whole entry): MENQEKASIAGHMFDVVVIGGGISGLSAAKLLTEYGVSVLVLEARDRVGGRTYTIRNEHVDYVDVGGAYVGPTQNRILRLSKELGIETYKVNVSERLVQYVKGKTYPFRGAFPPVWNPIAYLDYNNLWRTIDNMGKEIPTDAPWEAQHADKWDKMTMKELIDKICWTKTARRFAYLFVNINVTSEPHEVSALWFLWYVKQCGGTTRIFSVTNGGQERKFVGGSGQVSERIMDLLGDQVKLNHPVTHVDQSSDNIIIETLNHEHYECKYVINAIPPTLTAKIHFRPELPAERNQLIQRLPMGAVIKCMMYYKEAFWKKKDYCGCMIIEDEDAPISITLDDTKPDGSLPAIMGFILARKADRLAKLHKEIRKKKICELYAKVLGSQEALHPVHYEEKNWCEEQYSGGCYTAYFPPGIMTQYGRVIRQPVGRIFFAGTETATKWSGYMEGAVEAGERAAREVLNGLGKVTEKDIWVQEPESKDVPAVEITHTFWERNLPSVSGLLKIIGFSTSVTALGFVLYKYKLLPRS
Procedure, shortened: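 Enzyme source: insect-cell microsomes with recombinant human MAO-A or MAO-B at 0.0075 mg protein/mL, with kynuramine as substrate. Buffer was potassium phosphate 100 mM, pH 7.4, made isotonic with 20.2 mM KCl. Six inhibitor concentrations (0–100 µM) spanned at least 3 log units. Incubation was 20 min at 37 °C, then stopped with 2 N NaOH. 4-Hydroxyquinoline was read by fluorescence ([…] nm as printed) against a 0.047–1.56 µM standard curve. IC50 came from sigmoidal fits of initial rate versus log inhibitor, in triplicate, mean ± SD.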

[2] = molecular target: T2, Amine oxidase [flavin-containing] B (Homo sapiens, UniProt P27338); assay: Inhibition of recombinant human monoamine oxidase B expressed in insect microsomes using kynuramine as substrate after 20 mins by fluorescence spectrophotometry; set-up: species or system Microsome
T2 sequence (P27338 whole entry): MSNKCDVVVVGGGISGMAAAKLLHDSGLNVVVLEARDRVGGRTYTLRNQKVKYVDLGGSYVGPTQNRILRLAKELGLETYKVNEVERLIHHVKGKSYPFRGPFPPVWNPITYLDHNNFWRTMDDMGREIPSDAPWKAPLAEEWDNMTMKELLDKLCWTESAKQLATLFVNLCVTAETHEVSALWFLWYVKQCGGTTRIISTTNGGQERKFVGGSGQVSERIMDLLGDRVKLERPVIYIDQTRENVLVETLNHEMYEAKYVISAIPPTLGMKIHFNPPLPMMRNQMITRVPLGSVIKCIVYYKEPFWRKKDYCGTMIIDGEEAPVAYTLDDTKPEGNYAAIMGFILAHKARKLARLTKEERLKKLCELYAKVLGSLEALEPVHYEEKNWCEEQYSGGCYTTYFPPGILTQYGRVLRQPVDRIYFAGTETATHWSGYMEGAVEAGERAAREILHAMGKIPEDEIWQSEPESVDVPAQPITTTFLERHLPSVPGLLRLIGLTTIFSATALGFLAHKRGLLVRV
Procedure, shortened: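 Enzyme source: insect-cell microsomes with recombinant human MAO-A or MAO-B at 0.0075 mg protein/mL, with kynuramine as substrate. Six inhibitor concentrations (0–100 µM) spanned at least 3 log units. Incubation was 20 min at 37 °C, then stopped with 2 N NaOH. IC50 came from sigmoidal fits of initial rate versus log inhibitor, in triplicate, mean ± SD.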

[3] = species: Homo sapiens; assay: Selectivity index, ratio of IC50 for recombinant human monoamine oxidase A to IC50 for recombinant human monoamine oxidase B
[4] = molecular target: T2, Amine oxidase [flavin-containing] B; assay: Competitive inhibition of recombinant human monoamine oxidase B at 0.064 uM preincubated for 15 to 60 mins before kynuramine substrate addition measured after 15 mins by Lineweaver-Burk plot analysis; conditions: 0.25 h
[5] = molecular target: T1, Amine oxidase [flavin-containing] A; assay: Competitive inhibition of recombinant human monoamine oxidase A at 0.190 uM preincubated for 15 to 60 mins before kynuramine substrate addition measured after 15 mins; conditions: 0.25 h, 0.19 µM

Structure (SMILES) | IC50 [1] [nM] | IC50 [2] [nM] | Ratio IC50 [3] | inhibition (INH) [4] | inhibition (INH) [5]
O=c1ccoc2ccc(OCc3cccc(Br)c3)cc12 | 386 | 2 | 193 |  | 
N#Cc1ccc(COc2ccc3occc(=O)c3c2)cc1 | 175 | 22 | 8 |  | 
O=c1ccoc2ccc(OCc3ccc(Cl)cc3)cc12 | 106 |  |  |  | 
O=c1ccoc2ccc(OCc3ccc(Br)cc3)cc12 | 95 | 3.3 | 29 | Active | Active
N#Cc1cccc(COc2ccc3occc(=O)c3c2)c1 | 255 | 76 | 3 |  | 
O=c1ccoc2ccc(OCc3cccc(F)c3)cc12 | 1230 | 13 | 95 |  | 
Cc1cccc(COc2ccc3occc(=O)c3c2)c1 | 1130 | 19 | 59 |  | 
O=c1ccoc2ccc(OCc3ccccc3)cc12 | 3300 | 53 | 62 |  | 
O=c1ccoc2ccc(OCc3ccc(F)cc3)cc12 | 322 |  |  |  | 
O=c1ccoc2ccc(OCCc3ccccc3)cc12 | 3120 | 21 | 149 |  | 
O=c1ccoc2ccc(OCc3cccc(Cl)c3)cc12 | 424 | 3.6 | 118 |  | 
O=c1ccoc2ccc(OCCc3ccc(Br)cc3)cc12 | 480 | 27 | 18 |  | 
O=c1ccoc2ccc(OCCCc3ccccc3)cc12 | 1910 | 57 | 34 |  | 
O=c1ccoc2ccc(OCc3ccc(C(F)(F)F)cc3)cc12 | 879 | 2 | 440 |  | 
Cc1ccc(COc2ccc3occc(=O)c3c2)cc1 | 3490 | 6 | 582 |  | 

— ChEMBL document CHEMBL1944574, “Inhibition of monoamine oxidase by selected C6-substituted chromone derivatives” (Eur J Med Chem, 2012)
